Key:
HCT-15 = assay: Growth inhibition of human HCT15 cells after 7 days by celltiter-glo assay; type: functional; settings: HCT-15, 168 h
A549 = assay: Growth inhibition of human A549 cells expressing p53 after 7 days by celltiter-glo assay; type: functional; settings: A549, 168 h
DU-145 = assay: Growth inhibition of human DU145 cells after 7 days by celltiter-glo assay; type: functional; settings: DU-145, 168 h
SF-268 = assay: Growth inhibition of human SF268 cells after 7 days by celltiter-glo assay; type: functional; settings: SF-268, 168 h
MCF7 = assay: Growth inhibition of human MCF7 cells after 7 days by celltiter-glo assay; type: functional; settings: MCF7, 168 h
HT-29 = assay: Growth inhibition of human HT-29 cells after 7 days by celltiter-glo assay; type: functional; settings: HT-29, 168 h
[1] = Growth inhibition of human p53 deficient Hep3B cells after 7 days by celltiter-glo assay; type: functional, Hep 3B2; settings: 168 h
Outline: (§1)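 Cells seeded at 500 per well in 384-well plates. Compounds came from 30 mM DMSO stocks, serially diluted and tested in quadruplicate. Incubation was 7 d at 37 °C under 5% CO2. Calcein AM (10 μM) and EthD-1 were added, followed by a fluorescence read. CellTiter-Glo lysis was then done for 10 min at room temperature, with a luminescence read. GI50 came from curve fitting.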

SK-OV-3 = assay: Growth inhibition of human SKOV3 cells after 7 days by celltiter-glo assay; type: functional; settings: SK-OV-3, 168 h
[2] = Growth inhibition of human p53 deficient H1299 cells after 7 days by celltiter-glo assay; type: functional; settings: NCI-H1299, 168 h; outline: as §1
NCI-H460 = assay: Growth inhibition of human NCI-H460 cells after 7 days by celltiter-glo assay; type: functional; settings: NCI-H460, 168 h

Compound | GI50 (HCT-15) | GI50 (A549) | GI50 (DU-145) | GI50 (SF-268) | GI50 (MCF7) | GI50 (HT-29) | GI50 [1] | GI50 (SK-OV-3) | GI50 [2] | GI50 (NCI-H460)
CON(CCCc1ccc(N(CCCl)CCCl)cc1)C1O[C@H](CN)[C@@H](O)[C@H](O)[C@H]1O (stereo not given in full) | 1.3 µM | 3.7 µM | 2.8 µM | 2.2 µM | 3.7 µM | 2.5 µM | 3.5 µM | 2.2 µM | 1.1 µM | 5 µM
CON(CCCc1ccc(N(CCCl)CCCl)cc1)[C@@H]1O[C@H](CO)[C@@H](O)[C@H](O)[C@H]1O | 2.8 µM | 4.5 µM | 5.5 µM | 1.8 µM | 1.5 µM | 2.9 µM | 3.4 µM | 3 µM | 1.4 µM | 12.3 µM
CON(CCCc1ccc(N(CCCl)CCCl)cc1)C1O[C@H](CO)[C@@H](O[C@@H]2O[C@H](CO)[C@@H](O)[C@H](O)[C@H]2O)[C@H](O)[C@H]1O (stereo not given in full) | 2.3 µM | 1.6 µM | 1.8 µM | 1.5 µM | 1.7 µM | 1.9 µM | 1.2 µM | 1.8 µM | 1.8 µM | 3.8 µM
CON(CCCc1ccc(N(CCCl)CCCl)cc1)C1O[C@H](CO)[C@@H](O)[C@H](O)[C@@H]1O (stereo not given in full) | 1.9 µM | 3.5 µM | 5.1 µM | 1.8 µM | 1.9 µM | 2.6 µM | 3.2 µM | 2.3 µM | 1.01 µM | 7.8 µM
CON(CCCc1ccc(N(CCCl)CCCl)cc1)[C@@H]1OC[C@@H](O)[C@H]1O | 0.77 µM | 3.1 µM | 5 µM | 2.4 µM | 8 µM | 1.6 µM | 4.1 µM | 2.6 µM | 1.1 µM | 7.8 µM
CON(CCCc1ccc(N(CCCl)CCCl)cc1)[C@H]1O[C@H](CO)[C@H](O)[C@H](O)[C@@H]1O | 2.2 µM | 2.6 µM | 3.3 µM | 1.7 µM | 1.5 µM | 1.8 µM | 2.4 µM | 2 µM | 3 µM | 5 µM
[O-]/[N+](=C\[C@@H](O)[C@H](O)CO)CCCc1ccc(N(CCCl)CCCl)cc1 | 2.5 µM | 3 µM | 3.6 µM | 1.2 µM | 2 µM | 3.2 µM | 1.7 µM | 2.6 µM | 1.07 µM | 3.8 µM
CON(CCCc1ccc(N(CCCl)CCCl)cc1)C1O[C@H](CO)[C@H](O)[C@H](O)[C@H]1O (stereo not given in full) | 2.4 µM | 4.4 µM | 5.6 µM | 1.9 µM | 1.3 µM | 3.3 µM | 3.6 µM | 3.4 µM | 1.3 µM | 9.7 µM
CO[C@@H]1[C@@H](O)[C@H](N(CCCc2ccc(N(CCCl)CCCl)cc2)OC)O[C@H](CO)[C@H]1O | 1.1 µM | 3.6 µM | 5.1 µM | 2.8 µM | 8.3 µM | 2.7 µM | 4.2 µM | 2.4 µM | 1.7 µM | 7.8 µM
CON(CCCc1ccc(N(CCCl)CCCl)cc1)C1O[C@H](CO)[C@@H](O)[C@H](O)[C@@H]1NC(C)=O (stereo not given in full) | 22 µM | 21 µM | 16 µM | 3.4 µM | 9 µM | 8.7 µM | 9.8 µM | 10.1 µM | 2.7 µM | 33.3 µM
CON(CCCc1ccc(N(CCCl)CCCl)cc1)C1O[C@@H](CO)[C@@H](O)[C@@H](O)[C@@H]1O (stereo not given in full) | 2.3 µM | 4.8 µM | 5.5 µM | 2 µM | 1.3 µM | 3.7 µM | 3.8 µM | 4.1 µM | 1.4 µM | 10.4 µM
O=C(O)CCCc1ccc(N(CCCl)CCCl)cc1 [CHLORAMBUCIL] | 8.1 µM | 6.1 µM | 9.4 µM | 5.4 µM | 8.2 µM | 5 µM | 5.1 µM | 5.5 µM | 4.9 µM | 11 µM
CON(CCCc1ccc(N(CCCl)CCCl)cc1)[C@@H]1OC[C@@H](O)[C@H](O)[C@H]1O | 0.9 µM | 2.3 µM | 2.3 µM | 1.4 µM | 0.91 µM | 1.6 µM | 1.5 µM | 2.2 µM | 0.83 µM | 4.5 µM
CON(CCCc1ccc(N(CCCl)CCCl)cc1)C1OC[C@H](O)[C@H](O)[C@@H]1O (stereo not given in full) | 2.1 µM | 2.4 µM | 3.7 µM | 2.1 µM | 0.97 µM | 2.2 µM | 2.4 µM | 2 µM | 3.3 µM | 5.7 µM
CON(CCCc1ccc(N(CCCl)CCCl)cc1)[C@H]1O[C@@H](CO)[C@H](O)[C@@H](O)[C@@H]1O | 2.8 µM | 6.8 µM | 7 µM | 2.2 µM | 1.8 µM | 4.6 µM | 5 µM | 4.5 µM | 1.6 µM | 14.3 µM
O[C@@H]1[C@H](O)COC(N(O)CCCc2ccc(N(CCCl)CCCl)cc2)[C@@H]1O (stereo not given in full) | 0.87 µM | 0.84 µM | > 5 µM | 1.5 µM | 3.2 µM | 0.9 µM | > 5 µM | 0.89 µM | 1.6 µM | 1.04 µM
CON(CCCc1ccc(N(CCCl)CCCl)cc1)[C@H]1C[C@@H](O)[C@H](O)[C@@H](C)O1 | 2.5 µM | 3.1 µM | 5.5 µM | 2.3 µM | 3.1 µM | 3.2 µM | 3.8 µM | 3.2 µM | 4.8 µM | 5.7 µM
CON(CCCc1ccc(N(CCCl)CCCl)cc1)[C@H]1OC[C@H](O)[C@@H](O)[C@@H]1O | 0.83 µM | 2.2 µM | 2.2 µM | 1.5 µM | 1.2 µM | 1.5 µM | 1.6 µM | 2.4 µM | 0.93 µM | 2.9 µM
O=C(CCCc1ccc(N(CCCl)CCCl)cc1)NN[C@@H]1OC[C@@H](O)[C@H](O)[C@H]1O | > 100 µM | 14.8 µM | 19 µM | 2.5 µM | 4.5 µM | 7.2 µM | 5.5 µM | 12 µM | 3.9 µM | 26 µM
CON(CCCc1ccc(N(CCCl)CCCl)cc1)[C@@H]1O[C@H](CO)[C@H](O)[C@H](O)[C@@H]1O | 2 µM | 2.7 µM | 3.4 µM | 1.7 µM | 1.8 µM | 1.9 µM | 2.6 µM | 2 µM | 2.4 µM | 4.3 µM
CON(CCCc1ccc(N(CCCl)CCCl)cc1)C1O[C@@H](C)[C@@H](O)[C@@H](O)[C@@H]1O (stereo not given in full) | 1.4 µM | 2.2 µM | 3.8 µM | 2 µM | 0.78 µM | 2.3 µM | 3 µM | 1.8 µM | 1.2 µM | 5.4 µM
CON(CCCc1ccc(N(CCCl)CCCl)cc1)C1O[C@@H](C)[C@H](OC(C)=O)[C@@H](OC(C)=O)[C@H]1OC(C)=O (stereo not given in full) | 3.7 µM | 3.5 µM | 4.5 µM | 3 µM | 3.2 µM | 4.3 µM | 4.6 µM | 3.9 µM | 5 µM | 7.8 µM
C[C@H]1O[C@@H](NNC(=O)CCCc2ccc(N(CCCl)CCCl)cc2)[C@H](O)[C@@H](O)[C@H]1O | > 100 µM | 28 µM | 24 µM | 5.8 µM | 6.3 µM | 16.7 µM | 11 µM | 22 µM | 8.7 µM | 51 µM
CON(CCCc1ccc(N(CCCl)CCCl)cc1)[C@H]1O[C@H](COCc2ccccc2)[C@@H](OCc2ccccc2)[C@@H]1OCc1ccccc1 | 64 µM | > 100 µM | > 100 µM | 80 µM | 82 µM | 47 µM | > 100 µM | > 100 µM | > 100 µM | > 100 µM
CON(CCCc1ccc(N(CCCl)CCCl)cc1)C1C[C@@H](O)[C@@H](O)[C@@H](CO)O1 (stereo not given in full) | 1.6 µM | 3.2 µM | 5 µM | 2.2 µM | 1.04 µM | 3.5 µM | 3.3 µM | 2.4 µM | 1.5 µM | 6.6 µM
O=C(CCCc1ccc(N(CCCl)CCCl)cc1)NN[C@@H]1O[C@H]2[C@H](OC(=O)[C@H]2O)[C@H]1O | > 100 µM | 31 µM | 23 µM | 8.9 µM | 9.9 µM | 30 µM | 17.7 µM | 37 µM | 12.9 µM | 43 µM

Source: ChEMBL document CHEMBL1275392, “Assessment of chemoselective neoglycosylation methods using chlorambucil as a model” (2010)
